Reference: ChEMBL document CHEMBL2086331, “Novel triazolopyridylbenzamides as potent and selective p38α inhibitors” (Bioorg Med Chem Lett, 2012)
One block for each compound: values may come before it.

Tests used:
Blood = assay: Inhibition of LPS-induced TNFalpha production in human whole blood; assay type: functional, tissue-based
[1] = Cmax in beagle dog at 1 mg/kg, po; assay type: ADME, organism-based, Canis lupus familiaris; design: dose 1 mg/kg, route oral; settings: in vivo
Procedure, shortened: (§1)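 Beagle dogs dosed 1 mg/kg iv or 1 mg/kg po; pharmacokinetic parameters reported as mean values of n = 2 animals.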

[2] = AUC in beagle dog at 1 mg/kg, iv; assay type: ADME, organism-based, Canis lupus familiaris; design: dose 1 mg/kg, route intravenous; settings: plasma; procedure, shortened: as §1
[3] = AUC in Wistar rat at 1 mg/kg, iv; assay type: ADME, organism-based; design: dose 1 mg/kg, route intravenous; settings: plasma
Procedure, shortened: (§2)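 Wistar rats, single dose either iv 1 mg/kg in 40% PEG + 0.4% HCl 1 N, or oral 10 mg/kg in 0.5% methylcellulose + 0.1% Tween 80; plasma PK parameters reported as mean values (n = 2).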

[4] = AUC in Wistar rat at 10 mg/kg, po; assay type: ADME, organism-based; design: dose 10 mg/kg, route oral; settings: plasma; procedure, shortened: as §2
[5] = Protein binding in human plasma; assay type: ADME, cell-free; settings: read-out: PPB (converted)
[6] = Volume of distribution at steady state in beagle dog at 1 mg/kg, iv; assay type: ADME, organism-based, Canis lupus familiaris; design: dose 1 mg/kg, route intravenous; settings: in vivo, read-out: Vdss; procedure, shortened: as §1
Cytochrome P450 1A2 = biological target: T1, Cytochrome P450 1A2 (Homo sapiens, UniProt P05177); assay: Inhibition of CYP1A2 at < 25 uM; assay type: ADME
T1 sequence (P05177 whole entry): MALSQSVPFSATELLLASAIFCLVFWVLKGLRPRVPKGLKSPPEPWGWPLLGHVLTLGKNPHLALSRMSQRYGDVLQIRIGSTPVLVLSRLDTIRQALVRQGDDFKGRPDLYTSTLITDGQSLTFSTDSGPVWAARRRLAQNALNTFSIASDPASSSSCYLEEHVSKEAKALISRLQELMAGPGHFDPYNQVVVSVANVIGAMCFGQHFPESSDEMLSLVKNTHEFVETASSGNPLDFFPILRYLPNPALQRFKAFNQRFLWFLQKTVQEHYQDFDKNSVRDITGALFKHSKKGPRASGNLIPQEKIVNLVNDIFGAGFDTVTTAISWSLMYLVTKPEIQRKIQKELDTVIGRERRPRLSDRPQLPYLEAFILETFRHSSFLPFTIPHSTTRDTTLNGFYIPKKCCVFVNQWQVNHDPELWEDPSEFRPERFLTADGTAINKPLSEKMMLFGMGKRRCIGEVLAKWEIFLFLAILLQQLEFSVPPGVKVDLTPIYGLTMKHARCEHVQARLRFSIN

Cytochrome P450 2C19 = Cytochrome P450 2C19 (Homo sapiens, UniProt P33261); assay: Inhibition of CYP2C19 at < 25 uM; assay type: ADME
Sequence of Cytochrome P450 2C19 (P33261 whole entry): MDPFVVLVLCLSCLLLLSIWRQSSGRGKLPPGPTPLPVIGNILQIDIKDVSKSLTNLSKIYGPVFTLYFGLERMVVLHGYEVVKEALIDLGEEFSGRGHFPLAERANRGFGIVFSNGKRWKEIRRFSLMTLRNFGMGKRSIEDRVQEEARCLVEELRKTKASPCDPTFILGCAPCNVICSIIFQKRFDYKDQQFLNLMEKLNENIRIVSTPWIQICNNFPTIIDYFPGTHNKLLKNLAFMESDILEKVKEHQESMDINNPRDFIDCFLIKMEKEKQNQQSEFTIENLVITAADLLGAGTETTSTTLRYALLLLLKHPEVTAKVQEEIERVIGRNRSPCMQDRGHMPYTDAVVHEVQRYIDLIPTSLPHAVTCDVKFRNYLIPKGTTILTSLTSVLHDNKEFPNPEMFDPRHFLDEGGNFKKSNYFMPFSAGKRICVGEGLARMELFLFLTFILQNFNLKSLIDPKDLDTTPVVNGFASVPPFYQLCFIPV

[7] = Cmax in Wistar rat at 10 mg/kg, po; assay type: ADME, organism-based; design: dose 10 mg/kg, route oral; settings: in vivo; procedure, shortened: as §2
CHO [8] = assay: Cytotoxicity against CHO cells at 200 uM; assay type: cell-based, Cricetulus griseus; settings: chinese hamster
[9] = Protein binding in rat plasma; assay type: ADME, cell-free; settings: read-out: PPB (converted)
Cytochrome P450 2D6 = Cytochrome P450 2D6 (Homo sapiens, UniProt P10635); assay: Inhibition of CYP2D6 at < 25 uM; assay type: ADME
Sequence of Cytochrome P450 2D6 (P10635 whole entry): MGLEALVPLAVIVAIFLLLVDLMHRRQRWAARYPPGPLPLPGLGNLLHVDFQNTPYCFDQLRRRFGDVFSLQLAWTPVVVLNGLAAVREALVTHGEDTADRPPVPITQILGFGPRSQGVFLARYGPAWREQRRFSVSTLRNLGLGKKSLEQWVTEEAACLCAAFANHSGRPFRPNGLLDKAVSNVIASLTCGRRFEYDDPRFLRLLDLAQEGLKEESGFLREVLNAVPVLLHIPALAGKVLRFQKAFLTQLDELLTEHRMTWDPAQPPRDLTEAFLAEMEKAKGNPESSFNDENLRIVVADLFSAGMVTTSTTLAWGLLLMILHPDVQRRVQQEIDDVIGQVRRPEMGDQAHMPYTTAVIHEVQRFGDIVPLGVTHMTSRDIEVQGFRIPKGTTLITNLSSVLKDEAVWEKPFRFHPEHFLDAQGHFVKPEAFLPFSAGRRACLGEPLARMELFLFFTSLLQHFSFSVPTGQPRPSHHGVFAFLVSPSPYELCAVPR

[10] = Volume of distribution at steady state in Wistar rat at 1 mg/kg, iv; assay type: ADME, organism-based; design: dose 1 mg/kg, route intravenous; settings: in vivo, read-out: Vdss; procedure, shortened: as §2
[11] = Passive permeability from basolateral to apical side in human Caco2 cells at 12.5 uM; assay type: ADME, cell-based; settings: Caco-2, read-out: permeability
Procedure, shortened: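 Caco-2 monolayer, test compound 12.5 µM; passive apparent permeability measured in both AB and BA directions, reported in 10^-6 cm/s.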

[12] = Clearance in beagle dog at 1 mg/kg, iv; assay type: ADME, organism-based, Canis lupus familiaris; design: dose 1 mg/kg, route intravenous; settings: in vivo; procedure, shortened: as §1
[13] = Half life in Wistar rat at 1 mg/kg, iv; assay type: ADME, organism-based; design: dose 1 mg/kg, route intravenous; settings: in vivo; procedure, shortened: as §2
[14] = Stability in rat hepatic microsomes assessed as compound turnover at 5 uM incubated for 30 mins in presence of NADPH; assay type: ADME; settings: liver microsomes, read-out: Drug degradation
Procedure, shortened: (§3)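 Rat or human hepatic microsomes (1 mg/mL) with NADPH, test compound 5 µM, 30 min at 37 °C; readout is % turnover of parent.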

[15] = Clearance in Wistar rat at 1 mg/kg, iv; assay type: ADME, organism-based; design: dose 1 mg/kg, route intravenous; settings: in vivo; procedure, shortened: as §2
in vitro = settings: human, Caco-2
[16] = Stability in human hepatic microsomes assessed as compound turnover at 5 uM incubated for 30 mins in presence of NADPH; assay type: ADME; settings: liver microsomes, read-out: Drug degradation; procedure, shortened: as §3
[17] = AUC in beagle dog at 1 mg/kg, po; assay type: ADME, organism-based, Canis lupus familiaris; design: dose 1 mg/kg, route oral; settings: plasma; procedure, shortened: as §1
[18] = Oral bioavailability in beagle dog at 1 mg/kg; assay type: ADME, organism-based, Canis lupus familiaris; settings: in vivo; procedure, shortened: as §1
[19] = Half life in beagle dog at 1 mg/kg, iv; assay type: ADME, organism-based, Canis lupus familiaris; design: dose 1 mg/kg, route intravenous; settings: in vivo; procedure, shortened: as §1
Rattus norvegicus [20] = assay: Antiarthritic effect in rat adjuvant-induced arthritis model assessed as inhibition of right paw edema at 3 mg/kg, po dosed daily during last 10 days of test; assay type: functional; settings: 240 h
Procedure, shortened: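 Arthritis induced by complete Freund's adjuvant injected into left hind paw; oral compound daily over final 10 days of protocol; right (non-injected) paw volume monitored, result as % inhibition of oedema.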

Cytochrome P450 2C9 = Cytochrome P450 2C9 (Homo sapiens, UniProt P11712); assay: Inhibition of CYP2C9 at < 25 uM; assay type: ADME
Sequence of Cytochrome P450 2C9 (P11712 whole entry): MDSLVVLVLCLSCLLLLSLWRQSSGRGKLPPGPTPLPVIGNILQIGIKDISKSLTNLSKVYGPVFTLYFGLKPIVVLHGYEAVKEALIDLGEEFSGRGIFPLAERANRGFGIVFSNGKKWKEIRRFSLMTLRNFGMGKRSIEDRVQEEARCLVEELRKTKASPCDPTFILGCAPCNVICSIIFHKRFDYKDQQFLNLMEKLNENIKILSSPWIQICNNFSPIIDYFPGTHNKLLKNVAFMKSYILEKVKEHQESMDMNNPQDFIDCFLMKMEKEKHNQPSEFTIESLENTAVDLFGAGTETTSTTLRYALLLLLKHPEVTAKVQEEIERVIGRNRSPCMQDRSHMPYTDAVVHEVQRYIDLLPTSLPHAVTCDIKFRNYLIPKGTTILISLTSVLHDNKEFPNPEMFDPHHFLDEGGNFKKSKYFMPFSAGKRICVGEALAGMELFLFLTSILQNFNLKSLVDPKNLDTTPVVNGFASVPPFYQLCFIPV

[21] = Oral bioavailability in Wistar rat at 10 mg/kg; assay type: ADME, organism-based; settings: in vivo; procedure, shortened: as §2
Rattus norvegicus [22] = assay: Inhibition of TNFalpha release in rat LPS-induced endotoxemia model dosed orally 1 hr prior to LPS challenge and measured 1.5 hrs post LPS challenge; assay type: functional; settings: po
Procedure, shortened: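 Rats given compound orally 1 h before LPS challenge to induce endotoxemia; plasma TNFα quantified 1.5 h after LPS, at peak TNF production.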

CHO [23] = assay: Toxicity against CHO cells; assay type: cell-based, Cricetulus griseus; settings: chinese hamster
[24] = biological target: T2, RAF proto-oncogene serine/threonine-protein kinase (Homo sapiens, UniProt P04049); assay: Inhibition of c-Raf
T2 sequence (P04049 whole entry): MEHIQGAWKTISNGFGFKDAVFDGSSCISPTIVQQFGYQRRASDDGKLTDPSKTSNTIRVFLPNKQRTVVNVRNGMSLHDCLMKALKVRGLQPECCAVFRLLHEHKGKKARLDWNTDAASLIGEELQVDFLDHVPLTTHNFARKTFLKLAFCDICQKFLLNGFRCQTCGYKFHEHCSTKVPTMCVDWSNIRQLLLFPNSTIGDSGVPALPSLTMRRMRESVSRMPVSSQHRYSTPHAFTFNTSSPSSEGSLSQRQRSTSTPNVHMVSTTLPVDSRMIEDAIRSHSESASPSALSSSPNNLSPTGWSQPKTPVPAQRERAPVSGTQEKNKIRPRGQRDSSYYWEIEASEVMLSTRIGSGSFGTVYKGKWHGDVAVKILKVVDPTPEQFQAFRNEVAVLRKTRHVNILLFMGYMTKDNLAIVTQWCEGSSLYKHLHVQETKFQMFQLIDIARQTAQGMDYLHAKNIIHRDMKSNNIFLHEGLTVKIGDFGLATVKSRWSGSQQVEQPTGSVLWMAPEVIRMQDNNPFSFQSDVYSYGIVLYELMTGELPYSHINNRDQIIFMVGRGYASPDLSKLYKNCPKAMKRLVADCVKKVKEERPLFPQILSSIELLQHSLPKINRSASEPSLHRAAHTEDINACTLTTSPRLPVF

Cytochrome P450 3A4 = Cytochrome P450 3A4 (Homo sapiens, UniProt P08684); assay: Inhibition of CYP3A4 at < 25 uM; assay type: ADME
Sequence of Cytochrome P450 3A4 (P08684 whole entry): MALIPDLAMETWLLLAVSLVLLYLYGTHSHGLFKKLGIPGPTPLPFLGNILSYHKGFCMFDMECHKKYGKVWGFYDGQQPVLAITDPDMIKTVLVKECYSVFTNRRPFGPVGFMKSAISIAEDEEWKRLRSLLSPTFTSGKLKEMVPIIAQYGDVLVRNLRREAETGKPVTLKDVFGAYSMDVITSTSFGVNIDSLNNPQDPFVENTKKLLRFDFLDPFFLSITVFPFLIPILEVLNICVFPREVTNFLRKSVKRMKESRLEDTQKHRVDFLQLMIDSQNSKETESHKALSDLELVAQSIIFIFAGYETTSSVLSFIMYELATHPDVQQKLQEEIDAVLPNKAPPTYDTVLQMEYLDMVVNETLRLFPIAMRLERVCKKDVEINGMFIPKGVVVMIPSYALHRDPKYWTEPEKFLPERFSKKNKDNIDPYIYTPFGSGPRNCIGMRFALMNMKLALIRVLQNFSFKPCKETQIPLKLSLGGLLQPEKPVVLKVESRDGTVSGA

[25] = biological target: T3, Proto-oncogene tyrosine-protein kinase receptor Ret (Homo sapiens, UniProt P07949); assay: Inhibition of RET
T3 sequence (P07949 whole entry): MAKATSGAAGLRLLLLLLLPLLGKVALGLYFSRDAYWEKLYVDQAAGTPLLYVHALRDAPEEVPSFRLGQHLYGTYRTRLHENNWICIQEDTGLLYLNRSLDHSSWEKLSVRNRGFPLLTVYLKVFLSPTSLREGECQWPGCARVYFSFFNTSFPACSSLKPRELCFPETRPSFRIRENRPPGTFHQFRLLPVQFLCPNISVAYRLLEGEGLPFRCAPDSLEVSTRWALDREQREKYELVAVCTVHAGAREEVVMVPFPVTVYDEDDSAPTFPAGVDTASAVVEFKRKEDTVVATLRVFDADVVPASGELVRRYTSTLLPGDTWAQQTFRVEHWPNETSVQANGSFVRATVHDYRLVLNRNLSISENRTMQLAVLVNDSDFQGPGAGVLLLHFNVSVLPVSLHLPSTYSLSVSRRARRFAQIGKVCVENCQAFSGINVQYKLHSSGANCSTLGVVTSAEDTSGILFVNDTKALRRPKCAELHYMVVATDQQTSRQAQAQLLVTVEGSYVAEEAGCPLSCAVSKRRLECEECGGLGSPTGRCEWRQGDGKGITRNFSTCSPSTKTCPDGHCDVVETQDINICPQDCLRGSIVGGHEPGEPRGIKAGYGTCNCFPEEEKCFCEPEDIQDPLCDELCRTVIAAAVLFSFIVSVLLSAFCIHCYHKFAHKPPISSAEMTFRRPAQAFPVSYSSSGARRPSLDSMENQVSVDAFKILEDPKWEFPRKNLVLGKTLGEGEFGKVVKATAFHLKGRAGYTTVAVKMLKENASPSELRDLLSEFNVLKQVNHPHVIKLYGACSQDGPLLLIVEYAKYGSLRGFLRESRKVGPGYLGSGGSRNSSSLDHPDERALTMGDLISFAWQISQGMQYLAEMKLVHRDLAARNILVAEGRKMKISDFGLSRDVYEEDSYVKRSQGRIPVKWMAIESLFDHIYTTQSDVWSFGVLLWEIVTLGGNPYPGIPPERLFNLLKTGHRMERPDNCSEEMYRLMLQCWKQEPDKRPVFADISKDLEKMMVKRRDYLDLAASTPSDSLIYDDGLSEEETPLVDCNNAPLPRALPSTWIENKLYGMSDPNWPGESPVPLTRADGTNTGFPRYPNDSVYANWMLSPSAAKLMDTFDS

[26] = biological target: T3, Proto-oncogene tyrosine-protein kinase receptor Ret; assay: Inhibition of RET at 10 uM
Procedure, shortened: (§4)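 Upstate 55-kinase panel; single inhibitor concentration 10 µM, duplicate wells, ATP at the Km of each kinase.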

CHO [27] = assay: Cytotoxicity against CHO cells; assay type: cell-based; settings: Cricetulus griseus
[28] = biological target: T2, RAF proto-oncogene serine/threonine-protein kinase; assay: Inhibition of c-Raf at 10 uM; procedure, shortened: as §4

Compound: Cc1c(F)cc(C(=O)NC2CC2)cc1-c1ccn2c(C(C)(C)N)nnc2c1
IC50 (Blood): 177 nM

Compound: Cc1ccc(C(=O)NC2CC2)cc1-c1ccn2c(C3CCOCC3)nnc2c1
IC50 (Blood): 667 nM

Compound: Cc1c(F)cc(C(=O)NC2CC2)cc1-c1c(F)cn2c(C(C)(C)N)nnc2c1F
IC50 (Blood): 822 nM

Compound: Cc1ccc(C(=O)NC2CC2)cc1-c1ccn2c(C3(C)CC3)nnc2c1
IC50 (Blood): 232 nM

Compound: Cc1c(F)cc(C(=O)NC2CC2)cc1-c1ccn2c(C3CCOCC3)nnc2c1
IC50 (Blood): 405 nM

Compound: Cc1c(F)cc(C(=O)NC2CC2)cc1-c1ccn2c(C(C)(C)NS(C)(=O)=O)nnc2c1
IC50 (Blood): 1110 nM

Compound: Cc1c(F)cc(C(=O)NC2CC2)cc1-c1ccn2c(C3CCC3)nnc2c1
IC50 (Blood): 550 nM

Compound: COC(C)(C)c1nnc2cc(-c3cc(C(=O)NC4CC4)cc(F)c3C)ccn12
IC50 (Blood): 278 nM

Compound: CC(C)(C)c1nnc2ccc(Sc3ccc(F)cc3F)cn12
IC50 (Blood): 143 nM

The next compounds have a lower IC50 (Blood) than those just listed; values first:

IC50 (Blood): 42 nM
Compound: Cc1ccc(C(=O)NC2CC2)cc1-c1ccn2c(C(C)C)nnc2c1

IC50 (Blood): 117 nM
Compound: Cc1c(F)cc(C(=O)NC2CC2)cc1-c1ccn2c(C3(C)CC3)nnc2c1

IC50 (Blood): 115 nM
Compound: Cc1c(F)cc(C(=O)NC2CC2)cc1-c1ccn2c(C(C)C)nnc2c1

Cmax [1]: 215 ng/mL
AUC [2]: 1690 ng·h/mL
AUC [3]: 2120 ng·h/mL
AUC [4]: 19400 ng·h/mL
fraction unbound [5]: 0.42
Vd [6]: 1.7 L/kg
inhibition (INH) (Cytochrome P450 1A2): Not Active
inhibition (INH) (Cytochrome P450 2C19): Not Active
Cmax [7]: 2600 ng/mL
fraction unbound [9]: 0.39
inhibition (INH) (Cytochrome P450 2D6): Not Active
Vd [10]: 2 L/kg
Papp B→A at 12.5 µM [11]: 18 ×10⁻⁶ cm/s
clearance [12]: 9.9 mL/min/kg
half-life [13]: 3.4 h
metabolised at 0.5 h, 5 µM [14]: < 5%
clearance [15]: 7.8 mL/min/kg
Papp A→B at 12.5 µM (in vitro): 15 ×10⁻⁶ cm/s
metabolised at 0.5 h, 5 µM [16]: < 5%
AUC [17]: 1260 ng·h/mL
bioavailability [18]: 75%
IC50 (Blood): 30 nM
half-life [19]: 2.5 h
inhibition (INH) (Cytochrome P450 2C9): Not Active
bioavailability [21]: 93%
IC50 [24]: 3200 nM
inhibition (INH) (Cytochrome P450 3A4): Not Active
Compound: Cc1ccc(C(=O)NC2CC2)cc1-c1ccn2c(C(C)(C)C)nnc2c1
Activity (CHO [8]): 50%
inhibition in vivo at 3 mg/kg (Rattus norvegicus [20]): 60%
ED50 (Rattus norvegicus [22]): 0.26 mg/kg
Activity (CHO [23]): Non-toxic

Cmax [1]: 185 ng/mL
AUC [2]: 6440 ng·h/mL
AUC [3]: 8010 ng·h/mL
IC50 [25]: 2000 nM
AUC [4]: 38600 ng·h/mL
fraction unbound [5]: 0.21
Vd [6]: 1.6 L/kg
inhibition (INH) (Cytochrome P450 1A2): Not Active
inhibition (INH) (Cytochrome P450 2C19): Not Active
Cmax [7]: 3470 ng/mL
fraction unbound [9]: 0.25
inhibition (INH) (Cytochrome P450 2D6): Not Active
Vd [10]: 0.57 L/kg
Papp B→A at 12.5 µM [11]: 25 ×10⁻⁶ cm/s
clearance [12]: 2.7 mL/min/kg
half-life [13]: 3.3 h
metabolised at 0.5 h, 5 µM [14]: < 5%
clearance [15]: 2.3 mL/min/kg
Papp A→B at 12.5 µM (in vitro): 41 ×10⁻⁶ cm/s
metabolised at 0.5 h, 5 µM [16]: 6%
AUC [17]: 5060 ng·h/mL
bioavailability [18]: 79%
IC50 (Blood): 116 nM
half-life [19]: 7.3 h
inhibition (INH) (Cytochrome P450 2C9): Not Active
bioavailability [21]: 50%
inhibition (INH) (Cytochrome P450 3A4): Not Active
Compound: Cc1c(F)cc(C(=O)NC2CC2)cc1-c1c(F)cn2c(C(C)(C)C)nnc2c1F
Activity (CHO [8]): 33%
inhibition in vivo at 3 mg/kg (Rattus norvegicus [20]): 67%
ED50 (Rattus norvegicus [22]): 1.36 mg/kg
Activity (CHO [23]): Non-toxic

inhibition [26]: 66%
AUC [2]: 2770 ng·h/mL
AUC [3]: 2670 ng·h/mL
AUC [4]: 17800 ng·h/mL
fraction unbound [5]: 0.16
Vd [6]: 1.6 L/kg
inhibition (INH) (Cytochrome P450 1A2): Not Active
inhibition (INH) (Cytochrome P450 2C19): Not Active
Cmax [7]: 2580 ng/mL
fraction unbound [9]: 0.21
inhibition (INH) (Cytochrome P450 2D6): Not Active
Vd [10]: 1.3 L/kg
Papp B→A at 12.5 µM [11]: 23 ×10⁻⁶ cm/s
clearance [12]: 6.2 mL/min/kg
half-life [13]: 3.8 h
metabolised at 0.5 h, 5 µM [14]: < 5%
clearance [15]: 6.5 mL/min/kg
Papp A→B at 12.5 µM (in vitro): 27 ×10⁻⁶ cm/s
metabolised at 0.5 h, 5 µM [16]: < 5%
IC50 (Blood): 48 nM
half-life [19]: 3.5 h
inhibition (INH) (Cytochrome P450 2C9): Not Active
inhibition [28]: 66%
bioavailability [21]: 66%
inhibition (INH) (Cytochrome P450 3A4): Not Active
Compound: Cc1c(F)cc(C(=O)NC2CC2)cc1-c1ccn2c(C(C)(C)C)nnc2c1
IC50 (CHO [27]): 107000 nM
Activity (CHO [23]): Non-toxic

IC50 (Blood): 124 nM
Compound: Cc1c(F)cc(C(=O)NC2CC2)cc1-c1c(F)cn2c(C(C)(C)N(C)C)nnc2c1F
